NOD2-RIPK2 inh: NOD2-RIPK2 protein interaction inhibition | CHO BLA complementation NOD2-RIPK2, CCF4 ratio | inhibition, % at 4.98 µM | 360,000 compounds, 0.38% hits | O43353 | AID 624267; in the data active = inhibition above about 21%;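 note: 0% = vehicle only and 100% = reference blocker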
Target sequence (O43353 whole entry, looked up): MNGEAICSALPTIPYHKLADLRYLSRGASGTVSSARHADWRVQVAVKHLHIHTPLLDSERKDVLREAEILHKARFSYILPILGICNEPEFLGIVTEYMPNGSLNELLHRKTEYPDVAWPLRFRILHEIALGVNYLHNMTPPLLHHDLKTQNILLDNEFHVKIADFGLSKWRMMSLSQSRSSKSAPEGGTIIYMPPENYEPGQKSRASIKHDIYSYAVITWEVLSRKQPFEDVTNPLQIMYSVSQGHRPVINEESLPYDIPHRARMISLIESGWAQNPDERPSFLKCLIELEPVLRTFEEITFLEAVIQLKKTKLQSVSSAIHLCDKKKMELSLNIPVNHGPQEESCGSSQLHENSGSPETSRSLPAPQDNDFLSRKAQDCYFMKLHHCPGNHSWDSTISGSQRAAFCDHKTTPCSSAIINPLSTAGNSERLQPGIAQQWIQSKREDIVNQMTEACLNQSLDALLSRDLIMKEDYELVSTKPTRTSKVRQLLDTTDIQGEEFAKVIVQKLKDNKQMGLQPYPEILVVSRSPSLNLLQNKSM
XBP1 UPR activ: adaptive UPR (XBP1) activation; 330,000 compounds, 0.33% hits; AID 463104; CHO-XBP1 luciferase reporter, IRE1-XBP1 UPR activation, luminescence; percent of tunicamycin response, DMSO as zero; activation, % at 20 µM;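 active = versus positive control, 20 µM dose yields 30% or more activation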;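 note: 100% = tunicamycin at 10 µg/mL and 0% = DMSO only wells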
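Material: CHO-XBP1 cells stably carrying IRE1-XBP1-driven luciferase reporter / Amount: 1000 cells per well / Compound: 20 µM, 1% DMSO / Times: 6 h treatment, 37 °C / Detection: luciferase luminescence / Measure: % activation of reporter signal versus tunicamycin and DMSO controls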
CHOP UPR activ: apoptotic UPR (CHOP) activation. CHO-CHOP luciferase reporter, luminescence; percent of tunicamycin response over DMSO baseline. activation, % at 10 µM. 330,000 compounds, 0.34% hits. AID 449763;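 active = at 10 µM dose, activation of 40% or more, normalized to positive control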;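 note: 100% = tunicamycin at 10 µg/mL and 0% = DMSO alone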
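Test system: CHO CHOP reporter cells. Input: 500 CHO-CHOP cells per well. Medium: F12 with 10% FBS. Technique: luciferase luminescence. Measure: percent activation relative to tunicamycin control. Dosing: 10 µM compound, 0.5% DMSO. Timing: 16-18 h cell attachment, then 6 h compound exposure, 37 °C.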
CHOP inh: CHOP inhibition in unfolded protein response | CHO-K1 CHOP-promoter luciferase, tunicamycin-induced, 15-18 h | inhibition, % at 10 µM | 220,000 compounds, 3.8% hits | AID 2732;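 active = compounds that reduced the stress-induced luciferase reporter signal by more than about 70% of percent inhibition, limit read from the data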;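 note: 0% = tunicamycin plus vehicle and 100% = wells without tunicamycin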
TLR9-MyD88 block: TLR9-MyD88 interaction inhibition. CHO BLA complementation TLR9-MyD88, CCF4 FRET ratio. inhibition, % at 4.98 µM. 340,000 compounds, 0.21% hits. AID 504734;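 active = inhibition above the mean over all tested compounds plus 3 SD, cut at about 21% in these data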;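 note: 0% = DMSO only wells and 100% = clavulanate BLA inhibitor control wells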
TLR4-MyD88 BLA: inhibitors of human TLR4-MyD88 binding. O00206+Q99836. HeLa CL3-4 TLR4/MyD88 BLA complementation, FRET ratio. inhibition, % at 8.4 µM. 200,000 compounds, 0.18% hits. AID 861; in the data active = inhibition above about 25%;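 note: 0% = vehicle and 100% = reference inhibitor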
The depositor's hits bear a star; . = not tested or not shown. The entries come from a sample that favours hits as a whole.

SMILES	NOD2-RIPK2 inh	XBP1 UPR activ	CHOP UPR activ	CHOP inh	TLR9-MyD88 block	TLR4-MyD88 BLA
O=C1c2cccnc2-c2ncccc21	-7.7	-0.7	-3.7	-2.9	6.2	1.9
COc1cc(OC)c(NC(=O)c2ccco2)cc1Cl	-2.9	0.2	-0.1	72.1*	4.3	-1.8
O=C(NCc1ccccn1)C(=O)Nc1nc(C23CC4CC(CC(C4)C2)C3)cs1	7.6	7.7	0.6	70.5*	0.0	-5.8
CC1(C)Cc2c(sc3c2c(=N)n(Cc2ccco2)c(=O)n3Cc2ccccc2)CO1	1.0	1.8	-3.8	70.2*	-2.4	1.6
CC1CCCC(n2c(=S)[nH]c3ccccc3c2=O)C1C (stereo not drawn)	-4.7	2.7	-1.3	93.8*	-3.9	0.3
Nc1nc(=S)c2[nH]cnc2[nH]1	-9.4	-4.7	-0.5	.	0.3	.
O=C(c1cc2nc(-c3ccc(F)cc3)cc(C(F)(F)F)n2n1)N1CCCCC1c1cccnc1 (stereo not drawn)	-1.2	16.9	3.9	72.9*	2.9	-1.7
Cc1ccc2nc(-c3ccc(NC(=O)CN4C(=O)NC(C)(c5ccc(OC(F)F)cc5)C4=O)cc3)sc2c1 (stereo not drawn)	-1.7	10.9	5.3	76.3*	1.0	-7.2
CCC1SC(C)C/C(=N/NC(N)=O)C1C (stereo not drawn)	3.3	1.2	1.9	1.0	-13.5	.
CC1CCN(C(=O)CSc2ccc(-c3cccnc3)nn2)CC1	-3.5	1.1	1.2	.	-1.8	.
CCN(Cc1ccccc1)S(=O)(=O)c1ccc(C(=O)Nc2nnc(-c3ccccc3OC)o2)cc1	-2.5	-1.6	2.6	85.0*	6.5	2.4
CCCCc1ccc(NC(=O)COc2ccc(C(=O)Nc3ccccc3OCC)cc2)cc1	-5.4	3.4	8.4	82.3*	-6.5	-2.6
CC(C)(C)c1ccc(S(=O)(=O)NCC(=O)Nc2ccc(-c3nc4ccccc4s3)cc2)cc1	0.6	-1.7	5.6	95.7*	-1.7	-13.5
COc1cc(NC(=O)CCS(=O)(=O)c2ccc3c(c2)n(C)c(=O)c(=O)n3C)cc(OC)c1	-15.0	-2.1	-1.0	.	-4.4	.
CCOC(=O)N1CCN(C(=O)C2CCCN(S(=O)(=O)c3ccc(C)cc3)C2)CC1 (stereo not drawn)	-2.3	-2.1	-2.9	8.1	-5.6	4.7
O=C(N/N=C1\CC(c2ccccc2)Oc2ccccc21)c1ccc(O)cc1 (stereo not drawn)	-5.1	3.7	2.3	.	-39.1	.
Cc1c(-c2ccc(Cl)cc2Cl)nc2ccccc2c1C(=O)NCCN1CCOCC1	1.2	-2.1	1.9	.	-3.2	.
COc1ccc(-c2nn3c(-c4ccccc4)nnc3s2)cc1	-1.3	4.4	0.2	60.1	7.4	-6.0
O=C(/C=C/c1ccccc1)CC(=O)c1ccccc1O	0.1	6.8	2.2	5.3	8.0	-9.6
Cc1ccc(C)c(S(=O)(=O)NC(C)C(=O)Nc2ccc(-c3nc4ccccc4s3)cc2)c1 (stereo not drawn)	1.1	1.3	4.0	80.0*	-9.0	-4.1
Cc1ccc(NC(=O)C(=O)NCc2ccc(/C=N/NC(=O)c3c(C)nc4ccccn34)o2)cc1	4.0	0.5	3.8	12.9	8.4	9.5
CC(C)C1Cc2c(sc(NC(=S)NC(=O)c3ccccc3)c2C#N)CO1 (stereo not drawn)	-6.2	1.1	-0.1	83.0*	-10.1	-4.8
Cn1c(SCC(=O)Nc2cccc(F)c2)nnc1-c1cc2ccccc2o1	-0.8	-0.2	-0.1	73.8*	-1.4	0.0
CCn1c(=O)c(C(=O)NC(C)C)c(O)c2ccccc21	-1.3	-1.2	0.0	72.3*	-4.7	-1.5
CCc1ccc(C(=O)c2cncc(Br)c2)cc1	-2.1	1.2	2.3	73.8*	6.2	-8.3
SMILES	NOD2-RIPK2 inh	XBP1 UPR activ	CHOP UPR activ	CHOP inh	TLR9-MyD88 block	TLR4-MyD88 BLA
Cc1ccc2nc(-c3ccc(NS(=O)(=O)c4ccc(F)cc4)cc3)sc2c1	8.2	1.3	2.7	104.0*	-7.7	-14.4
CCCCCCNC(=O)O[C@H]1Cn2c(=O)ccc(=O)n2[C@@H]2CN(S(=O)(=O)c3ccc(C)cc3)C[C@]12O	1.9	.	.	.	5.5	.
Clc1cccc(-c2nc(-c3ccccn3)no2)c1	-2.1	-6.2	-7.5	59.8	-0.7	-1.8
COC(=O)c1cc(S(=O)(=O)N2CCC(c3cc(OC)ccc3OC)C2)c[nH]1 (stereo not drawn)	-3.6	-5.9	3.4	.	-7.4	.
COc1ccc(S(=O)(=O)Nc2ccccc2C(N)=O)cc1OC	-18.9	5.0	1.8	2.2	.	4.9
COc1cccc(-c2cnc(C(O)c3ccc(Cl)cc3)[nH]2)c1 (stereo not drawn)	1.2	.	.	.	.	.
CC(=O)OC[C@@H]1CN(Cc2ccccc2)C[C@H](n2cnc3c(N(C)C(C)C)ncnc32)O1	-15.0	.	.	.	.	.
N#CC1(c2ccccc2)CCC(=O)N1c1ccccc1 (stereo not drawn)	-8.0	1.5	1.3	-0.1	12.5	.
O=C1c2ccccc2C(=O)N1CCc1csc(-c2cccc(F)c2)n1	-10.2	0.3	0.8	81.8*	6.5	-1.8
CC(=O)N(C)c1ccc(NC(=O)C(Sc2ccccc2)c2ccccc2)cc1 (stereo not drawn)	3.7	-1.7	0.6	-11.5	.	-7.9
OCc1nc2c(ccc3ccccc32)[nH]1	-14.1	-0.2	2.4	.	-0.4	.
N#C/C(=C\c1cccc([N+](=O)[O-])c1)C(=O)NCc1ccc(Cl)cc1	-1.9	.	.	91.9*	-6.4	1.5
COc1cccc(-c2c(C(=O)N/N=C(\C)c3cccs3)nnn2-c2nonc2N)c1	0.9	-4.2	-1.7	.	11.0	.
COc1ccccc1-c1nnc(NC(=O)c2ccc(S(=O)(=O)N(C)C)cc2)o1	-10.1	-0.7	2.8	85.3*	7.8	11.5
CC(=O)Nc1ccc(N=Cc2c(O)c3ccccc3oc2=O)cc1	5.3	13.9	17.1	.	-4.2	.
Oc1ccccc1-c1cc(-c2ccccc2)n[nH]1	2.2	1.8	4.4	.	-3.6	.
C/C(=N\N=C(/N)SC1CC(=O)N(c2ccc(Br)cc2)C1=O)c1cccs1 (stereo not drawn)	12.8	4.6	-0.5	87.2*	1.4	6.6
COc1ccc(/C=C2\Oc3cc(OCC(=O)N4CC(O)C[C@H]4C(=O)O)ccc3C2=O)cc1OC (stereo partly drawn)	-4.2	-3.2	0.0	.	3.6	.
CC(C)CC1NC(=O)N(CC(=O)NC2CCCc3ccccc32)C1=O (stereo not drawn)	-2.5	3.0	-0.6	-4.0	3.7	-0.8
O=C(NCCc1ccc(Cl)cc1)C1CCC(CNc2nc(=S)[nH]c3ccccc23)CC1 (stereo not drawn)	-3.4	26.9	-1.5	86.6*	-0.5	-4.0
COC(=O)N/N=C/c1cc(Cl)cc(Cl)c1OCc1ccccc1	-5.9	-2.2	3.1	74.5*	-38.9	3.1
Cc1ccc(NC2=C(C(=O)c3ccccc3)N(C)S(=O)(=O)c3ccccc32)cc1	-11.0	-2.8	0.3	95.3*	-6.5	5.5
O=C(Cn1cncc1-c1ccc([N+](=O)[O-])cc1)Nc1cccc2ccccc12	-3.3	.	.	92.5*	4.2	-0.2

Screening data (PubChem BioAssay)
